Results on one compound are retold here after ChEMBL document CHEMBL3580554, “Design, synthesis, and anticonvulsant activity of new hybrid compounds derived from 2-(2,5-dioxopyrrolidin-1-yl)propanamides and 2-(2,5-dioxopyrrolidin-1-yl)butanamides” (J Med Chem, 2015).

Molecules are shown by their SMILES. Some results are limits rather than exact numbers.

Series [1] concerns Mus musculus. As to the kind of experiment: Anticonvulsant activity in Swiss mouse assessed as protection against seizures at 300 mg/kg, ip dosed 0.5 hrs before initiation of maximal electroconvulsions by maximal electroshock test. In kind it is functional. A digest of the protocol: (§1)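 Mice were dosed i.p. at a fixed 300 or 100 mg/kg (6 Hz: 100 mg/kg only). Protection was then scored against MES, sc PTZ or 6 Hz seizures at pretreatment times of 0.25, 0.5, 1 and 2 h. Groups were four mice, scored as number protected / number tested. This also gives the time course and time of peak effect.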
Background: In the maximal electroshock model the usual endpoint is tonic extension of the hind limbs.

For series [2], the system named is Mus musculus. As to the kind of experiment: Anticonvulsant activity in Swiss mouse assessed as protection against seizures at 300 mg/kg, ip dosed 2 hrs before initiation of maximal electroconvulsions by maximal electroshock test. In kind it is functional. An outline of the steps: as §1
Series [3] has as its system Mus musculus. Put plainly: Anticonvulsant activity in Swiss mouse assessed as protection against seizures at 100 mg/kg, ip dosed 0.25 hrs before initiation of maximal electroconvulsions by maximal electroshock test. In kind it is functional. An outline of the steps: as §1
Series [4] relates to Mus musculus. As to the kind of experiment: Anticonvulsant activity in Swiss mouse assessed as protection against seizures at 100 mg/kg, ip dosed 0.25 hrs before pentylenetetrazole challenge by subcutaneous pentylenetetrazole seizure test. The series is classed as functional. A digest of the protocol: as §1
For series [5], the system named is Mus musculus. As to the kind of experiment: Anticonvulsant activity in Swiss mouse model of 6 Hz psychomotor seizure mode assessed as protection against seizures at 100 mg/kg, ip dosed 0.25 hrs before 6 Hz electrical stimulation by 6 Hz test. The series is classed as functional. An outline of the steps: as §1
The test system of series [6] is Mus musculus. As to the kind of experiment: Anticonvulsant activity in Swiss mouse model of 6 Hz psychomotor seizure mode assessed as protection against seizures at 100 mg/kg, ip dosed 0.5 hrs before 6 Hz electrical stimulation by 6 Hz test. The series is classed as functional. An outline of the steps: as §1
Series [7] is filed under the species Rattus norvegicus. Put plainly: Inhibition of [3H]BTX binding to sodium channel site 2 in rat cerebral cortex synaptosomes at 100 uM incubated for 60 mins by scintillation counting based radioligand displacement assay. The series is classed as subcellular. An outline of the steps: (§2)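 Synaptoneurosomal preparations from rat cerebral cortex were used. The read-out was inhibition of specific [3H]BTX binding to the voltage-sensitive sodium channel (site 2), expressed as % inhibition of control specific binding. Compounds were tested at 1, 10, 100 and 500 μM. Inhibition above 50% was taken as significant.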
A general note: Loss of bound radioactivity is the signal in a displacement assay; it reports binding, not function.

The species named for series [8] is Rattus norvegicus. Put plainly: Inhibition of [3H]BTX binding to sodium channel site 2 in rat cerebral cortex synaptosomes at 10 uM incubated for 60 mins by scintillation counting based radioligand displacement assay. The series is classed as subcellular. An outline of the steps:
as §2

Series [9] is filed under the species Rattus norvegicus. As to the kind of experiment: Inhibition of [3H]BTX binding to sodium channel site 2 in rat cerebral cortex synaptosomes at 1 uM incubated for 60 mins by scintillation counting based radioligand displacement assay. The series is classed as subcellular. An outline of the steps: as §2
Series [10] is filed under the species Mus musculus. Put plainly: Protective index, ratio of neurotoxic TD50 in Swiss mouse by Chimney test to anticonvulsant ED50 in Swiss mouse measured at 0.5 hrs of time to peak effect by maximal electroshock test. An outline of the steps: (§3)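 Protective index was calculated as TD50 (chimney test, mouse, i.p.) divided by ED50 from the matching MES, sc PTZ or 6 Hz test, both taken at the time of peak effect.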

The test system of series [11] is Mus musculus. As to the kind of experiment: Anticonvulsant activity in ip dosed Swiss mouse assessed as protection against seizures measured at 0.5 hrs of time to peak effect by maximal electroshock test. In kind it is functional. An outline of the steps:
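Median effective doses (ED50, mg/kg) were determined i.p. in mice at the time of peak effect in the MES, sc PTZ or 6 Hz tests. Only compounds giving at least 50% protection at 100 mg/kg in that test were taken forward.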

The nature of series [12]: Toxicity in ip dosed Swiss mouse assessed as induction of motor performance impairment measured within 60 seconds measured at 0.5 hrs of time to peak effect by Chimney test. The series is classed as organism-based. Conditions: in vivo. A digest of the protocol: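 Neurotoxicity was measured i.p. in mice by the chimney test for motor impairment. It was given as the median neurotoxic dose (TD50, mg/kg) at the time of peak effect.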

For series [13], the species on record is Mus musculus. As to the kind of experiment: Protective index, ratio of neurotoxic TD50 in Swiss mouse by Chimney test to anticonvulsant ED50 in Swiss mouse measured at 0.5 hrs of time to peak effect by 6 Hz test by 6 Hz psychomotor seizure test. In kind it is functional. A digest of the protocol: as §3
Series [14] concerns Mus musculus. Put plainly: Anticonvulsant activity in ip dosed Swiss mouse assessed as protection against seizures measured at 1 hr of time to peak effect by maximal electroshock test. The series is classed as functional.
The subject of series [15] is Mus musculus. As to the kind of experiment: Anticonvulsant activity in ip dosed Swiss mouse assessed as protection against seizures measured at 1 hr of time to peak effect by subcutaneous pentylenetetrazole seizure test. The series is classed as functional.
A short description of series [16]: Toxicity in ip dosed Swiss mouse assessed as induction of motor performance impairment measured within 60 seconds measured at 1 hr of time to peak effect by Chimney test. In kind it is organism-based. Conditions: in vivo. A digest of the protocol:
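Neurotoxicity (TD50) estimated in mice i.p. by chimney test for motor coordination impairment; protective index calculated as TD50/ED50 for each seizure model.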

The species entered for series [17] is Mus musculus. Put plainly: Protective index, ratio of neurotoxic TD50 in Swiss mouse by Chimney test to anticonvulsant ED50 in Swiss mouse measured at 1 hr of time to peak effect by maximal electroshock test. An outline of the steps:
as §3

The species entered for series [18] is Rattus norvegicus. Put plainly: Inhibition of [3H]BTX binding to sodium channel site 2 in rat cerebral cortex synaptosomes at 500 uM incubated for 60 mins by scintillation counting based radioligand displacement assay. In kind it is subcellular. An outline of the steps:
as §2

Consider `CC(C(=O)N1CCN(c2cccc(C(F)(F)F)c2)CC1)N1C(=O)CCC1=O` (racemic), for which the Activity with Mus musculus [1] is given as 100%; in the series on Mus musculus [2], 100%; with Mus musculus [3] it was 50%; with Mus musculus [4], 50%; in the series with Mus musculus [5] it was 75%; with Mus musculus [6], 100%. For the same compound, the inhibition (in general, how much of the control response was suppressed) came out at 37.4% in the series listed under Rattus norvegicus [7], 12.2% in the series filed under Rattus norvegicus [8], 3.5% in the series listed under Rattus norvegicus [9] and 62.3% in the series listed under Rattus norvegicus [18]. Moreover, the figures for the “Ratio TD50/ED50” value in the series filed under Mus musculus [10], in the series listed under Mus musculus [13] and in the series listed under Mus musculus [17] were over 16.97, over 71.43 and 9.68, respectively. Also, the ED50 (commonly the dose that gives a 50% effect, or the effect in half of the subjects) was determined as 88.4 mg/kg in the series with Mus musculus [11], 85.1 mg/kg in the series on Mus musculus [14] and 88.7 mg/kg in the series on Mus musculus [15]. In addition, the TD50 – broadly, the dose at which the toxic effect under study appears in half of the subjects – at 0.5 h in series [12] was over 1500 mg/kg. For the same compound, in series [16], the TD50 at 1 h amounted to 824 mg/kg.
